In paper PMC3397136 (Amino Acids, 2011):
Values joined by “and” are separate entries in the source; they are usually repeats but may differ in a detail not shown here. Equal entries are not always repeated. Where two headings read alike, the source gives them in different places. Positions of bridges follow the written chain, without caps; N, C: chain ends. No end group written: not given here.

Legend:
[1] = system: arterial blood pressure (pressor response to AVP); conditions: cited from earlier work
strips of rat uterus [2] = conditions: cited from earlier work
[3] = system: conscious male rats (antidiuresis); conditions: cited from earlier work; for Antidiuretic IU/mg: single value, ref Lebl (1987); for Antidiuretic IU/mg (200 min): 200 min level; for Antidiuretic IU/mg 60 min: threshold level 60 min
[4] = system: conscious male rats (antidiuresis); assay: antidiuretic test on conscious male rats; assay type: in vivo, rat; conditions: for Antidiuretic IU/mg (200 min): level t1/2 200 min (in parentheses); for Antidiuretic IU/mg (200 min) / Antidiuretic IU/mg 60 min: s.c., AVP taken as 465 IU/mg; for Antidiuretic IU/mg 60 min: threshold level t1/2 60 min; for antidiuretic activity (in words): rat, in vivo; for Antidiuretic IU/mg: single value given, no level given
How it was run: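 Fasted (16 h) conscious male Wistar rats given a tap-water load of 4% body weight by stomach catheter. Test compound or saline was then injected s.c. (0.001–100 nmol/kg), and urine was collected for 5 h in metabolic cages. The half-excretion time t1/2 was plotted against dose. […] Groups were 4–5 rats, with 2–3 independent days per dose.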

[5] = system: arterial blood pressure (pressor response to AVP); assay: vasopressor test in phenoxybenzamine-treated male rats under urethane anesthesia; assay type: in vivo, rat; conditions: for Pressor pA2 (antagonist) / pressor activity (in words): rat; for Pressor pA2 (antagonist): i.v., antagonist 1 min before AVP; for Pressor IU/mg or pA2 (0 = no activity): 0 means no activity up to the dose of 0.15 mg/kg of experimental animal; for pressor activity (in words): in vivo
How it was run: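 Male Wistar rats were pretreated with phenoxybenzamine and anesthetized with urethane, and arterial blood pressure was recorded. AVP standard was given as single femoral-vein injections to build dose–response curves with and without antagonist, which was given 1 min earlier. Results are IU/mg for agonists or pA2 for antagonists, with distribution volume taken as 67 ml/kg. Inactivity means no response up to 0.15 mg/kg. 3–5 experiments, mean ± SEM.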

strips of rat uterus [6] = assay type: cell-based; conditions: for anti-oxytocic potency, times less potent than the mother compound III: in vitro uterus test
How it was run: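 Wistar rats were brought into estrus by estrogen injection 48 h before use. After decapitation, uterine horns were cut longitudinally and mounted in an organ bath without Mg2+, and isometric contraction height was recorded. Oxytocin standard, with or without test compound, or test compound alone was dosed cumulatively in doubling concentrations at 1 min intervals until maximal response. Results are agonist IU/mg or antagonist pA2, using uteri from 3–5 rats, mean ± SEM.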

[7] = ref Melin et al. (1986), Manning et al. (1995)
[8] = rat uterus strips, no Mg2+, average ± SEM, n = 3–5

Substance: [Mpa^1]OT
- Pressor IU/mg ([1]; ref Lebl (1987)): 1.44 IU/mg
- Uterotonic in vitro no Mg2+ IU/mg (strips of rat uterus [2]; ref Lebl (1987)): 803 IU/mg
- Antidiuretic IU/mg [3]: 19 IU/mg

Substance: arginine vasopressin (CYFQNCPRG-NH2; disulfide 1-6; UniProt P01185 20-28, looked up) [AVP]
- Pressor IU/mg ([1]; ref Lebl (1987)): 412 IU/mg
- Uterotonic in vitro no Mg2+ IU/mg (strips of rat uterus [2]; ref Lebl (1987)): 17 IU/mg
- Antidiuretic IU/mg [3]: 465 IU/mg

Substance: [Mpa^1,cis-Apc^2,D-Arg^8]VP [VI]
- Antidiuretic IU/mg (200 min) [4]: 1,000 IU/mg
- Antidiuretic IU/mg 60 min [4]: 5 IU/mg
- Pressor pA2 (antagonist) [5]: pA2 ~ 7.1

Substance: d[D-Tyr(Et)^2,Thr^4]OVT [Atosiban]
- Pressor pA2 [1, 7]: pA2 = 6.14 ± 0.02
- Uterotonic in vitro no Mg2+ pA2 (strips of rat uterus [2]; [7]): 7.71 and 7.71 ± 0.05
- Antidiuretic pA2 [3, 7]: pA2 = 5.9

Substance: oxytocin [OT]
- Pressor IU/mg ([1]; ref Lebl (1987)): 5 IU/mg
- Uterotonic in vitro no Mg2+ IU/mg (strips of rat uterus [2]; ref Lebl (1987)): 450 IU/mg
- Antidiuretic IU/mg [3]: 5 IU/mg

Substance: Hba[cis-Apc^2,Val^4]AVP [X]
- Antidiuretic IU/mg (200 min) [4]: < 0.5 IU/mg
- Antidiuretic IU/mg 60 min [4]: < 0.01 IU/mg
- anti-oxytocic potency, times less potent than the mother compound III (strips of rat uterus [6]): about 4 times

Substance: [Mpa^1,cis-Apc^2]OT [XIII]
- antidiuretic activity (in words) [4]: inactive
- Antidiuretic IU/mg [4]: 0 IU/mg
- Uterotonic in vitro no Mg2+ pA2 (anti-oxytocic) (strips of rat uterus [6]; [8]): pA2 = 8.11 + 0.18
- Uterotonic in vitro no Mg2+ pA2 (anti-oxytocic) (strips of rat uterus [6]; rat uterus strips, no Mg2+, average ± SEM, n = 3–5, listed as [Mpa^1,cis-Apc^2]OT): 8.11
- Pressor pA2 (antagonist) [5]: pA2 ~ 6.0

Substance: [Acc^2,Val^4]AVP
- Pressor IU/mg ([1]; ref Kowalczyk et al. (2004)): 0.9 ± 0.30 IU/mg
- Uterotonic in vitro no Mg2+ pA2 (strips of rat uterus [2]; ref Kowalczyk et al. (2004)): pA2 = 6.9
- Antidiuretic IU/mg (200 min) ([3]; ref Kowalczyk et al. (2004)): 23,000 IU/mg
- Antidiuretic IU/mg 60 min ([3]; ref Kowalczyk et al. (2004)): 2,300 IU/mg

Substance: [Mpa^1,Acc^2]AVP
- Pressor IU/mg ([1]; ref Kowalczyk et al. (2004)): 17.2 ± 0.8 IU/mg
- Uterotonic in vitro no Mg2+ pA2 (strips of rat uterus [2]; ref Kowalczyk et al. (2004)): ~5.6
- Uterotonic in vitro no Mg2+ IU/mg (strips of rat uterus [2]; value in parentheses, ref Kowalczyk et al. (2004)): 0.7 IU/mg
- Antidiuretic IU/mg (200 min) ([3]; ref Kowalczyk et al. (2004)): 50,000 IU/mg
- Antidiuretic IU/mg 60 min ([3]; ref Kowalczyk et al. (2004)): 4,500 IU/mg

Substance: t-Bba[cis-Apc^2,Val^4]AVP [IX]
- Antidiuretic IU/mg (200 min) [4]: < 0.5 IU/mg
- Antidiuretic IU/mg 60 min [4]: < 0.01 IU/mg
- Uterotonic in vitro no Mg2+ IU/mg (agonist) (strips of rat uterus [6]; [8]): 10.1 ± 3.8 IU/mg and 10.1 + 3.8 IU/mg
- Pressor IU/mg or pA2 (0 = no activity) [5]: 0
- pressor activity (in words) [5]: eliminated its effect on blood pressure

Substance: Aca[cis-Apc^2,Val^4]AVP [VIII]
- Antidiuretic IU/mg (200 min) [4]: < 0.5 IU/mg
- Antidiuretic IU/mg 60 min [4]: < 0.01 IU/mg
- Pressor IU/mg or pA2 (0 = no activity) [5]: 0
- pressor activity (in words) [5]: eliminated its effect on blood pressure

Substance: [Cpa^1,cis-Apc^2]OT [XIV]
- Uterotonic in vitro no Mg2+ pA2 (anti-oxytocic) (strips of rat uterus [6]; [8]): pA2 = 7.97 + 0.24
- Pressor pA2 (antagonist) [5]: pA2 ~ 6.73

Substance: [Cpa^1,cis-Apc^2]AVP [VII]
- Antidiuretic IU/mg (200 min) [4]: 1 IU/mg
- antidiuretic activity (in words) [4]: negligible
- Antidiuretic IU/mg 60 min [4]: 0.05 IU/mg
- Uterotonic in vitro no Mg2+ pA2 (anti-oxytocic) (strips of rat uterus [6]; [8]): pA2 = 7.85 + 0.14
- Pressor pA2 (antagonist) [5]: pA2 ~ 6.2
- pressor activity (in words) [5]: weak and low antagonistic activity

Substance: [Acc^2]AVP
- Pressor IU/mg ([1]; ref Jastrzębska et al. (2003)): 56.6 IU/mg
- Uterotonic in vitro no Mg2+ pA2 (strips of rat uterus [2]; ref Jastrzębska et al. (2003)): pA2 ~ 5.6
- Antidiuretic IU/mg (200 min) ([3]; ref Jastrzębska et al. (2003)): ~9,300 IU/mg
- Antidiuretic IU/mg 60 min ([3]; ref Jastrzębska et al. (2003)): 750–900 IU/mg

Substance: [cis-Apc^2,D-Arg^8]VP
- Antidiuretic IU/mg (200 min) [4]: 200 IU/mg
- antidiuretic activity (in words) [4]: negligible
- antidiuretic potency relative to AVP ([4]; t1/2 level of 200 min): about 43%
- Antidiuretic IU/mg 60 min [4]: 1 IU/mg
- Pressor pA2 (antagonist) [5]: pA2 ~ 7.1

Substance: [cis-Apc^2]OT [XII]
- Uterotonic in vitro no Mg2+ pA2 (anti-oxytocic) (strips of rat uterus [6]; [8]): pA2 = 7.89 + 0.07
- Pressor pA2 (antagonist) [5]: pA2 ~ 5.75
- pressor activity (in words) [5]: weak

Substance: [Cpa^1,Acc^2]AVP
- Uterotonic in vitro no Mg2+ pA2 (strips of rat uterus [2]; ref Jastrzębska et al. (2003)): 7.33

Substance: Aba[cis-Apc^2,Val^4]AVP [XI]
- Antidiuretic IU/mg [4]: 0 IU/mg
- anti-oxytocic potency, times less potent than the mother compound III (strips of rat uterus [6]): ~10 times
- Pressor IU/mg or pA2 (0 = no activity) [5]: 0
- pressor activity (in words) [5]: eliminated its effect on blood pressure
